m5-HT2A agonist: agonists of mouse serotonin 5-HT2A receptor (HTR2A); P35363; CHO-K1 mHTR2A beta-arrestin complementation, luminescence; percent of 30 µM serotonin response; activation, % at 7.6 µM; 0.66% of 360,000 active; AID 624169;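 active means activation above a run cutoff, the mean activation of all tested compounds plus 3 SD, cut at about 14% in these data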;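 further: 0% = plate median of compound wells and 100% = 30 µM serotonin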
MC4R ag barr: agonists of human melanocortin 4 receptor (MC4R) beta-arrestin; 0.98% of 360,000 active; P32245; AID 540308; activation, % at 8.9 µM; U2OS MC4R beta-arrestin complementation, luminescence; percent of melanotan II response, DMSO zero;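 active means activation above a per-plate cutoff, the mean activation of sample wells on that plate plus 3 SD, cut at about 8% in these data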
Target sequence (P32245 whole entry, looked up): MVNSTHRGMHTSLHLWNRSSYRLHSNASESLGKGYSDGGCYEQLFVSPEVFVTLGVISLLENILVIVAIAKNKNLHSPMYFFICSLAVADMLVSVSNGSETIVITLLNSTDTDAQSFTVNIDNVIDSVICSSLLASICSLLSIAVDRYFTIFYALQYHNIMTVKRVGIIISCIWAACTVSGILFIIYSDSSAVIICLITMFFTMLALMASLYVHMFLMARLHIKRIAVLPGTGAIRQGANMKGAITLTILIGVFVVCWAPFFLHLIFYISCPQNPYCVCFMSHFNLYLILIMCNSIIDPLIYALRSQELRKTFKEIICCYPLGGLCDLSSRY
MC4R antagonist: antagonists of human melanocortin 4 receptor (MC4R); P32245; MC4R-expressing cells, MTII-stimulated cAMP, LANCE TR-FRET; inhibition, % at 6.5 µM; 0.48% of 360,000 active;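 active means inhibition above its plate's cutoff, the mean of tested wells on that plate plus 3 SD, cut at about 29% in these data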;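 further: 0% = Melanotan II alone and 100% = Melanotan II plus saturating MCL0020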
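Material – human MC4R-expressing U2OS cells · Repeats – no replicates · Detection – TR-FRET with Eu-cAMP and labeled anti-cAMP, 671 nm · Times – compound 30 min, challenge 1 h, detection 1 h · Compound – single nominal compound dose of 6.5 µM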
Beta2AR agonist: agonists of human beta-2 adrenergic receptor inducing internalization. P07550. Am2.2-beta2AR cells, FAP receptor internalization, flow cytometry. response, % (test concentration not listed). 0.43% of 340,000 active. AID 504454;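 active means response above a set limit, near 3 SD of response in nonfluorescent compounds, cut at about 42% in these data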
TAAR1 antagonist: antagonists of human TAAR1; CHO RD-HGA16 TAAR1, Fluo-8 calcium fluorescence, antagonist; inhibition, % at 3 µM; 1.5% of 360,000 active;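 active means inhibition above a per-plate cutoff, the mean inhibition of test compounds on that plate plus 3 SD, cut at about 49% in these data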;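 further: 0% = DMSO plus EC80 beta-PEA response and 100% = DMSO alone without agonist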
Target sequence (Q96RJ0 whole entry, looked up): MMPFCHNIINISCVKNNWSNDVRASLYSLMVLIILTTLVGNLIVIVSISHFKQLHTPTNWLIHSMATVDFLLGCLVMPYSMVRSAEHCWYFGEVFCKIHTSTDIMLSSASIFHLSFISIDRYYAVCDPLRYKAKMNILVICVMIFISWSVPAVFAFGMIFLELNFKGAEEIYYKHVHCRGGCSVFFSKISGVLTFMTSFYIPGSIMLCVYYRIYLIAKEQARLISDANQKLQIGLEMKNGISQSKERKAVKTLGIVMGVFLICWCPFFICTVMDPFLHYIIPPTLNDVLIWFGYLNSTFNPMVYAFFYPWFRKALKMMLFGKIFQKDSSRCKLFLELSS
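Test system – hTAAR1-expressing CHO RD-HGA16 cells, Gα16-coupled · Also added – β-PEA at EC80 concentration, post-compound challenge · Compound – 3 µM, single point · Incubation – dye loading 75 min at 37 °C, then 30 min room temperature · Measured by – Fluo-8 intracellular calcium dye fluorescence, real-time kinetic reads · Benchmarks – vehicle and agonist controls · Replicates – singlicate, one well per test compound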
TAAR1 agonist: human TAAR1 agonism; 0.99% of 360,000 active; CHO RD-HGA16 TAAR1, Fluo-8 calcium fluorescence; vehicle wells 0%, saturating PEA agonist 100%; Q96RJ0; activation, % at 3 µM; AID 624467;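 active means activation above the mean activation of all test compounds in the run plus 3 SD, cut at about 38% in these data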
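Test system: RD-HGA16 (CHO) cells co-expressing Gα16 and hTAAR1 | Doses: Single dose, 3 µM | Schedule: 17-24 h seeding, 75 min 37 °C dye, 30 min RT | Evaluation: % activation from peak over basal fluorescence ratio, DMSO-to-PEA scaled | Technique: Kinetic Fluo-8 calcium fluorescence | Benchmarks: Low control DMSO, high control PEA (EC100)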
U2OS cAMP counter: U2OS forskolin cAMP inhibition counter-screen; shares compounds with MC4R antagonist; parental U2OS, LANCE TR-FRET; inhibition, % at 6.5 µM; 26% of 1,600 active; AID 602193;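 active means mean inhibition over triplicates above the low-control well mean plus 3 SD, set per campaign, cut at about 13% in these data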;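 further: signal is single emission at 671 nm which falls as cellular cAMP rises; 0% = forskolin-stimulated wells and 100% = buffer without forskolin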
MC4R cAMP antag: human MC4R cAMP antagonism confirmation; shares compounds with MC4R antagonist; MC4R-expressing cells, MTII-stimulated cAMP, TR-FRET; inhibition, % at 6.5 µM; 27% of 1,600 active; AID 602195; in the data active means inhibition above about 29%;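 further: 0% = agonist stimulated wells alone and 100% = agonist stimulated wells plus saturating reference antagonist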
Active calls of the source: *; . = no result given. Rows were chosen to be rich in hits. Some 4.3% of all compounds tested hit in one or more screens of this group.

SMILES | m5-HT2A agonist | MC4R ag barr | MC4R antagonist | Beta2AR agonist | TAAR1 antagonist | TAAR1 agonist | U2OS cAMP counter | MC4R cAMP antag
COc1cc2c(cc1NC(=O)COC(=O)CNS(=O)(=O)c1ccc(C)cc1)oc1ccccc12 | -8 | -1 | 30* | 3 | 15 | 0 | 11 | 41*
Cc1ccc(S(=O)(=O)N(C)CC(=O)OCC(=O)NC(=O)NC(C)C)cc1 | -2 | -3 | 29* | 10 | -8 | -3 | 10 | 23
C=CC[C@H](CC(=O)NCCO)C(=O)NC[C@@H](OC(=O)[C@@H](CC=C)Cc1ccc(F)cc1)c1ccccc1 | -2 | 0 | 2 | 8 | 25 | 10 | . | .
Cc1cc(C)nc(SCc2nnc(SCC(=O)O)n2-c2ccccc2)n1 | -3 | 1 | 31* | -4 | -8 | 5 | -2 | 1
CC(C)C[C@@H]1COc2cc(N3CCCC3)ccc2S(=O)(=O)N1 | . | . | . | . | -17 | 1 | . | .
COC(=O)[C@]1(Cc2ccccc2)NC=C(C(=O)c2ccccc2)[C@@H]1c1cccs1 | . | . | . | . | -11 | 0 | . | .
CCCCCCCCN1C(=O)N(Cc2ccc(OC)cc2)S(=O)(=O)c2ccc(F)cc21 | . | . | . | . | 6 | 2 | . | .
COc1cccc(CNC(=O)[C@H]2CCCN2C(=O)[C@H]2CCCN2C(=O)N2CCCCC2)c1 | . | . | . | . | -2 | 1 | . | .
O=C(Cn1cc(COc2ccc(-n3cccc3)cc2)nn1)NS(=O)(=O)c1ccccc1C(F)(F)F | -4 | 1 | 2 | . | 0 | 2 | . | .
CC1CCCN(c2nc(-c3cccnc3)nc3scc(-c4ccccc4)c23)C1 (centres undefined) | 5 | 0 | 37* | 3 | -8 | 0 | 0 | 21
O=C1c2ccccc2C(=O)N1SC1CCCCC1 | 3 | 3 | 29* | -2 | 0 | 29 | 8 | 25
CC(C)N(c1ccccc1)c1ccc(NC(=O)COC(=O)CCN2C(=O)c3cccc([N+](=O)[O-])c3C2=O)cc1 | -8 | 7 | 36* | 11 | 12 | 1 | 13 | 21
O=C(Nc1ccccc1C(=O)N1CCCC1)c1ccc(Cl)c([N+](=O)[O-])c1 | 2 | 2 | 36* | -11 | -10 | 7 | 5 | 25
CC(=O)NC(CC(=O)N(C)C1CCCCC1)c1ccccc1 (centres undefined) | 6 | 1 | -2 | 15 | -6 | -1 | . | .
CCOC(=O)C1=C(C)NC(=S)NC1c1ccc(OCC(=O)N2CCCCCC2)c(OC)c1 (centres undefined) | -3 | 0 | 15 | 0 | 7 | -2 | . | .
COC(=O)C1=C(C)N(CC(C)C)C(=S)NC1c1ccc(Cl)cc1 (centres undefined) | . | . | . | . | -11 | -2 | . | .
COc1ccccc1N(C)S(=O)(=O)c1ccc(C(=O)OCC(=O)c2c[nH]c3ccccc23)cc1 | 1 | 4 | 39* | -8 | 48 | 9 | 5 | 5
O=C1CN(C(=O)CSc2nc(-c3ccc(Cl)cc3)cs2)c2ccccc2N1 | -3 | 2 | 31* | -7 | -6 | 6 | -4 | -18
Cc1cccc(C(=O)Nc2nnc(S(=O)(=O)N3CCC(C)CC3)s2)c1 | 5 | -1 | 50* | 5 | 0 | 1 | 8 | 16
CCOC(=O)c1c(NC(=O)COC(=O)CCNS(=O)(=O)c2ccccc2)sc(C(=O)NC)c1C | -3 | 0 | 31* | 3 | -3 | 3 | 5 | 5
N#Cc1ccc(S(=O)(=O)NCC(=O)OCC(=O)N2CCCC2=O)cc1 | 5 | -5 | 34* | -1 | -3 | 1 | 19* | 14
COc1ccc(OC)c(S(=O)(=O)CC(=O)c2cc3ccccc3oc2=O)c1 | . | . | . | . | 4 | 6 | . | .
CC(=O)c1cccc(NC(=O)CSc2nc3ccccc3c(=O)n2CCCN2CCOCC2)c1 | -7 | 0 | 0 | -1 | 34 | 11 | . | .
COc1ccc(CNC(=O)COC(=O)[C@H](Cc2c[nH]c3ccccc23)NC(=O)c2cccs2)cc1 | 0 | -3 | 43* | 5 | 7 | 4 | 22* | 14
O=C(O)CNS(=O)(=O)c1ccc(C2CCCCC2)cc1 | 2 | 1 | 32* | 1 | 11 | 3 | 2 | 1
SMILES | m5-HT2A agonist | MC4R ag barr | MC4R antagonist | Beta2AR agonist | TAAR1 antagonist | TAAR1 agonist | U2OS cAMP counter | MC4R cAMP antag
CC1OC(C2CCCCC2)Cc2[nH]c(=S)[nH]c(=O)c21 (centres undefined) | 7 | . | . | . | -14 | 0 | . | .
CC(C)(C)OC(=O)N1CCC2CCN(S(C)(=O)=O)CC21 (centres undefined) | . | . | . | . | 4 | 2 | . | .
NNc1nc(-c2ccccc2)c2cc(Cl)ccc2n1 | -5 | 0 | -5 | -4 | 18 | -1 | . | .
CC(C)(C)NC(=O)C1C(c2ccccc2)=Nc2ccccc2N1C(=O)c1ccc(C(F)(F)F)cc1 (centres undefined) | -3 | . | . | . | -33 | -2 | . | .
CCOC(=O)c1ccc(NC(=S)N2CCCC(C(=O)OCC)C2)cc1 (centres undefined) | 2 | -3 | 11 | -1 | 37 | 36 | . | .
O=C1COc2ccc(C(=O)COC(=O)c3ncc(Cl)c(Cl)c3Cl)cc2N1 | 8 | 5 | 29* | 2 | -23 | 4 | 2 | 1
COC(=O)[C@H](CC(C)C)NC(=O)Cn1cnc2c(NCc3ccccc3)ncnc21 | 4 | -1 | 23 | 2 | 4 | 1 | . | .
CC(C)CNC(=O)COC(=O)CNC(=O)c1cc(Cl)cc([N+](=O)[O-])c1 | -4 | -2 | 33* | -4 | -14 | 7 | 17* | 32*
Cc1ccc(C(c2sc3nc(C)nn3c2O)N2CCN(CCO)CC2)cc1 (centres undefined) | -9 | -1 | 8 | -7 | -23 | 0 | . | .
CC(C)(C)C1CCc2c(sc(NC(=O)C3CC=CCC3C(=O)O)c2C#N)C1 (centres undefined) | 5 | -1 | 29* | 1 | -3 | -2 | 4 | 11
COc1cc(OC)cc(Oc2ccc(S(=O)(=O)N3CCCCC3)cc2[N+](=O)[O-])c1 | -7 | -1 | 30* | 3 | -6 | -1 | 9 | 22
COc1ccc(Cc2noc(CN3CCN(Cc4cccc(Cl)c4)CC3)n2)cc1OC | 2 | -1 | 34* | 1 | -20 | 5 | 17* | -4
COc1ccc(-c2csc3ncnc(N4CCN(c5ccccc5Cl)CC4)c23)cc1 | 7 | -2 | 29* | 6 | -34 | -2 | -1 | 29*
Cc1ccc(Cn2ccc(NC(=O)c3nn(C)cc3[N+](=O)[O-])n2)cc1 | 1 | -3 | 1 | -34 | 6 | 0 | . | .
